Measured values from the RNAGym collection of RNA variant scans (doi:10.1126/science.aae0568).
This sample holds only a part of the variants without activity.

B1: tRNA (parent)
chain: GUUCCGUUGGCGUAAUGGUAACGCGUCUCCCUCCUAAGGAGAAGACUGCGGGUUCGAGUCCCGUACGGAACG

Variants of: B1
Assay: yeast fitness relative to wild type (ratio to wild type); higher = fitter; tRNA-Arg(CCU), competitive growth, 37 C, YPD
Procedure, shortened: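 A pool of Saccharomyces cerevisiae strains, each with a tRNA-Arg(CCU) gene variant at the native genomic locus, was competed in YPD at 37°C for 24 hours across six parallel replicates. The variants had been chemically synthesised at a 3% per-site mutation rate over 69 sites, and gene amplicons before and after competition were read by 100-nucleotide paired-end sequencing. Darwinian fitness relative to wild type rested on changes in genotype frequencies. Genotypes required ≥ 100 starting reads, and estimates < 0.5 were set to 0.5.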

Variant	yeast fitness
GUUGCGUUGGCGUAAUGGUAACGUGUCUCCCUCCUAAGGAGAUGACUGCGGGUUCGAGUCCCGUACGGAACG [C4G C24U A43U]	0.65
GUUGCGUUGGCGUAAUGGUAACGCGUCUCGCUCCUAAGGACAAGACUGCGGGUUCGAGUCCCGUACGGAUCG [C4G C30G G41C A70U]	≤ 0.5
GUUGCGUUGGCGUAAUGGUAACGAGUCUCCCUCAGAAGGAGAAGACUGAGGGUUCGAGUCCGGUACGGAACG [C4G C24A C34A U35G C49A C62G]	≤ 0.5
GUUGCGUUGGCGUAAUGGUAACGCGUCUCGCUACUAAGGAGAAGACUGCGGGUUCGAGUCGCGUACGGAACG [C4G C30G C33A C61G]	≤ 0.5
GUUGCGUUGGCGUAAUGGUAACGCGUCUCCAUCCUAAGGAGAAGACUGCGGGUUCGAGUCCCGUACGGAACG [C4G C31A]	0.817
GUUGCGUUGGCGUAAUGGUAACGUGUCUCCCUCCUAAGGUGCAGUCUGCGGGUUCGAGUCCCGUACGGAACG [C4G C24U A40U A42C A45U]	≤ 0.5
GUUGCGUUGGUGUAAUGGAAACGCGUCUCCCACCUAUGGAGAAGACUGCGGGUUCGAGUCCCGUACGGAACG [C4G C11U U19A U32A A37U]	≤ 0.5
GUUGCGUUGGCGUAAUGGUAACGCGUCUCCGGCCUAAGGAGAAGACUGCGGGUUCGAGUCCCGUACGGAACG [C4G C31G U32G]	≤ 0.5
GUUGCGUUGGCGUAAUGGUAACGCGUGUCCCUCCUAAGGAGAAGACUGCGGGUUCGAGUCCCGUACGGAACG [C4G C27G]	0.816
GUUGCGUUGGUGUAAUGGUAACGCGUCUGCCUCCUAAGGAGAAGACUGCGGGUUCGAGUCCCCUAUGGAACG [C4G C11U C29G G63C C66U]	≤ 0.5
GUUGCGUUGGCGUAAUGGUAACGCGUCUCUCUCCUAAGGAGUAGACUGCCGGUUCGAGUCCAGUACGGAACG [C4G C30U A42U G50C C62A]	0.511
GUUGCGUUGGCGUAAUGGUAAGGCGUCUCCCUCCUAAGGAGAAGACUGCGGCUUCGAGUCCCGUACGCAACG [C4G C22G G52C G68C]	0.575
GUUGCGUUGGCGUAAUGGUAACGCGUUUCCCUCCUAAGGACAAGACUGCGGGUUCGAGUCCCGUACGGAACG [C4G C27U G41C]	≤ 0.5
GUUGCGUUGGUGUAAUGGUAACGCGUCGCCCUCCUAAGGAGAAGCCUGCGGGAUCGAGUCCCCUACGGAACG [C4G C11U U28G A45C U53A G63C]	0.559
GUUGCGUUGGCGUAAUGGUAACGCGUCUGCCUCCUAAGGAGAAGACUGCGGGUUCGAGUCCCGUACGGAACG [C4G C29G]	0.69
GUUGCGUUGGCGUAAUGGUAACGCGUCUUCCUCCUAAGGAGAAGACUGCGGGUUCGAGUCCCGUACGGAACG [C4G C29U]	0.751
GUUGCGUUGGCGUAAUGGUAACGCGUCUGCCUCCUCUGGCGAAGGCUGCGAGUUCGAGUCCCGUACGGAUCG [C4G C29G A36C A37U A40C A45G G51A A70U]	≤ 0.5
GUUGCGUUGGCGUAAUGGUAACGCGUCUCCGUCCUAAGGAGAAGACUGCGGGUUCGAGUCCCGUACGGACCG [C4G C31G A70C]	0.537
GUUGCGUUGGUGUAAUGGUAACGCGUCUCCCUCCUAAGGCGAAGACUGCGGGUUCGUGUCCCGUACGGAACG [C4G C11U A40C A57U]	0.623

Variant	yeast fitness
GUUGCGUUGGCGUAAUGGUAACGCGUCUCACUCCUAAGGAGAAGACUGCGGGUUCGAGUCCGGUACGGAACG [C4G C30A C62G]	≤ 0.5
GUUGCGUUGGUGUAAUGGUAAGGCGUCUCCCUCCUAAGGUGAGGACUGCGGGCUCGAGUCCCGUACGGAGCG [C4G C11U C22G A40U A43G U53C A70G]	≤ 0.5
GUUGCGUUGGUGUAAUGGUAACGCGUCUUCCUCCUAAGGAGAAGUCUGCGGGUUCGAGUCCCGUACGGAACG [C4G C11U C29U A45U]	≤ 0.5
GUUGCGUUGGGGUAAUGGUAACGCGUCUCCCUCCUAAGGACAAGACUGCGGGUUCGAGGCCCGUACGGAGCG [C4G C11G G41C U59G A70G]	≤ 0.5
GUUGCGUUGGCGUAAUGGUAAUGCGUCUCCCUCCUAAGGAGAAGACUGAGGGUUCGAGUCCCGUACGGAACG [C4G C22U C49A]	≤ 0.5
GUUGCGUUGGCGUAAUGGUAACGCGUCUCGCUCCUAAGGAGAAGACUGCGGGUAUGAGUCCCGUACGGAACG [C4G C30G U54A C55U]	≤ 0.5
GUUGCGUUGGCGUAAUGGUAACGCGUCUGCCUCCUAAGGAGAAGACUGCGGGUUCGAGUCCCGUAUGGAACG [C4G C29G C66U]	0.588
GUUGCGUUGGCGUAAUGGUAACGCGUCUCACUCCUAAGGAGAAGACUGGGGGUUCGAGUCCCGUCCGGAACG [C4G C30A C49G A65C]	≤ 0.5
GUUGCGUUGGCGUAAUGGUAACGCGUCUGCCUCCUAAGGAGAAGACUGCGGGUUCGAGUACCGUACCGAACG [C4G C29G C60A G67C]	0.564
GUUGCGUUGGCGUAAUGGUAACGCGUCUGCCUCCUCUAGCGAAGGCUGCGAGUUCGAGUCCCGUACGGAACG [C4G C29G A36C A37U G38A A40C A45G G51A]	≤ 0.5
GUUGCGUUGGCGUAAUGGUAACGCGUCUGCCUCCUAUGGAGAAGACUGAGGGUUCGACUCCCGUACGGAACG [C4G C29G A37U C49A G58C]	0.502
GUUGCGUUGGCGUAAUGGUAACGCGUCUCACUCCUAAGGAGAAGACUGCGGCUUCGAGUCCCGUAUGGAACG [C4G C30A G52C C66U]	≤ 0.5
GUUGCGUUGGCGUAAUGGUAACGCGUCUCCUUCCUAAGGAGAAGACUGCGGGUUCGUGUCCCGUACGGAACG [C4G C31U A57U]	0.665
GUUGCGUUGGCGUAAUGGUAACGUGUCUCCCUCCCAAGGAGAAGACUGCGGGUUCGAGUCCCGUAUGGAACG [C4G C24U U35C C66U]	0.559
GUUGCGUUGGCGUAAUGGUAACGCGUCUUGCUCCUAAGCAGAAGACUGCGGGUUCGAGUCCCGUACGGAACG [C4G C29U C30G G39C]	≤ 0.5
GUUGCGUUGGCGUAAUGGUAACGAGUCUCCCUCCUAAGGAGAAGAUUGCGGGUUCGAGUACCGUACGGAACG [C4G C24A C46U C60A]	0.521
GUUGCGUUGGCGUAAUGGUAACGCGUAUCCCUCCUAAGGAGAUGACUGCGGGUUCGAGUCCCGUACGGAACG [C4G C27A A43U]	≤ 0.5
GUUGCGUUGGGGAAAUGGUAACGCGUCUCCCUCCUAAGGAGAAGACUGCGGGUUCGAGGCGCGUACGGAACG [C4G C11G U13A U59G C61G]	≤ 0.5
GUUGCGUUGGCGUAAUGGUAAGGCGUCUACCUCCUAAGGAGAAGACUGCGGGUUCGAGUCCCGUACGGAACG [C4G C22G C29A]	≤ 0.5
